Results: PMC8282703 (Clinical cancer research : an official journal of the …, 2021)
“And” between values parts separate entries of the source, which are not always exact repeats. Equal values may be shown once. Read-outs that look alike come from different tables or passages of the source.

What was measured:
Wee1 kinase [1] = settings: cited from earlier work
[2] = system: recurrent uterine serous carcinoma; settings: adavosertib monotherapy; cited from earlier work
[3] = system: pHH3, γH2AX, RAD51, pNbs1; experiment: DNA damage response and mitosis markers in paired tumor biopsies; format: in vivo, patients
Procedure, shortened: (§1)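 Expansion-cohort patients got 300 mg once daily on days 1-5 and 8-12 of 21-day cycles, with prophylactic anti-emetics. Paired 18-gauge core needle tumor biopsies were taken on C1D1 and C1D8 before the daily dose, after the 72-h dosing pause on days 6-7. Nuclear marker levels were assessed. pY15-Cdk, γH2AX and pNbs1 were reported as percent nuclear area positive. Patients were grouped by baseline pY15-Cdk.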

[4] = human, in vivo
advanced solid tumors [5] = settings: cited from earlier work
advanced solid tumors [6] = experiment: Phase 1 trial of adavosertib: tumor response by RECIST 1.1
PKMYT1 = settings: cited from earlier work
phospho-Cdk1 = settings: chemotherapy combinations, cited from earlier work
[7] = twice daily x 5 doses for 2 weeks, in 3-week cycles; cited from earlier work
[8] = Plasma pharmacokinetics of adavosertib; settings: human, oral, 300 mg
Wee1 kinase [9] = experiment: Nuclear pY15-Cdk1/2 in paired tumor biopsies; format: in vivo, patients
Procedure, shortened: as §1

For C=CCn1c(=O)c2cnc(Nc3ccc(N4CCN(C)CC4)cc3)nc2n1-c1cccc(C(C)(C)O)n1 [adavosertib], the “Reduction of nuclear pY15-Cdk, twice-daily arm, individual patients” value (Wee1 kinase [1]; 2-5 hours after dose 5, 2 of 2 patients) is listed as 84% and 90%, the “Wee1 kinase suppression (pY15-Cdk1/2 reduction), twice-daily arm” value (Wee1 kinase [1]; tumor biopsies 2-5 hours after the fifth dose) is listed as 80-90% and the “Alanine aminotransferase increased, Grade 1-2 (%)” value (human, in vivo) is listed as 11 (26%) patients (%). The “Anemia, Grade 1-2 (%)” value (human, in vivo) was 20 (47%) patients (%), the “Anemia, Grade 3 (%)” value (human, in vivo) was 9 (21%) patients (%) and the “Anemia, any-grade” value (human, in vivo) was 69%. For the same molecule, the “Anemia, ≥ grade 3” value (human, in vivo) was 21%, the “Anorexia, Grade 1-2 (%)” value (human, in vivo) was 17 (40%) patients (%) and the “Aspartate aminotransferase increased, Grade 1-2 (%)” value (human, in vivo) was 11 (26%) patients (%). The “Dehydration, Grade 1-2 (%)” value (human, in vivo) was 5 (12%) patients (%), the “Dehydration, Grade 3 (%)” value (human, in vivo) was 1 (2%) patients (%) and the “Diarrhea, Grade 1-2 (%)” value (human, in vivo) was 25 (60%) patients (%). The “Diarrhea, Grade 3 (%)” value (human, in vivo) was 2 (5%) patients (%), the “Dose-limiting toxicities (type)” value (human, in vivo) was “grade 4 hematological toxicity and grade 3 fatigue” and the “Fatigue, Grade 1-2 (%)” value (human, in vivo) was 19 (45%) patients (%). The “Fatigue, Grade 3 (%)” value (human, in vivo) was 3 (7%) patients (%), the “Febrile neutropenia, Grade 3 (%)” value (human, in vivo) was 1 (2%) patients (%) and the “Gastrointestinal adverse events (nausea, vomiting, diarrhea) that were ≥ grade 3” value (human, in vivo) was ≤ 12%. For the same molecule, the “Hypoalbuminemia, Grade 1-2 (%)” value (human, in vivo) was 9 (21%) patients (%), the “Hypocalcemia, Grade 1-2 (%)” value (human, in vivo) was 3 (7%) patients (%) and the “Hypocalcemia, Grade 3 (%)” value (human, in vivo) was 1 (2%) patients (%). For the same molecule, the “Hypocalcemia, grade 3 incidence” value (human, in vivo) was 2%, the “Hypokalemia, Grade 1-2 (%)” value (human, in vivo) was 5 (12%) patients (%) and the “Hypokalemia, Grade 3 (%)” value (human, in vivo) was 1 (2%) patients (%). The “Hypokalemia, grade 3 incidence” value (human, in vivo) was 2%, the “Hypomagnesemia, Grade 1-2 (%)” value (human, in vivo) was 7 (17%) patients (%) and the “Hypomagnesemia, Grade 3 (%)” value (human, in vivo) was 1 (2%) patients (%). For the same molecule, the “Hypomagnesemia, grade 3 incidence” value (human, in vivo) was 2%, the “Hyponatremia, Grade 1-2 (%)” value (human, in vivo) was 8 (19%) patients (%) and the “Hyponatremia, Grade 3 (%)” value (human, in vivo) was 1 (2%) patients (%). For the same molecule, the “Hyponatremia, grade 3 incidence” value (human, in vivo) was 2%, the “Hypophosphatemia, Grade 1-2 (%)” value (human, in vivo) was 10 (24%) patients (%) and the “Hypophosphatemia, Grade 3 (%)” value (human, in vivo) was 6 (14%) patients (%). The “Hypophosphatemia, ≥ grade 3” value (human, in vivo) was 14%, the “Leukopenia, Grade 1-2 (%)” value (human, in vivo) was 12 (29%) patients (%) and the “Leukopenia, Grade 3 (%)” value (human, in vivo) was 5 (12%) patients (%). The “Leukopenia, Grade 4 (%)” value (human, in vivo) was 4 (10%) patients (%), the “Leukopenia, grade 4 events” value (human, in vivo) was 10% and the “Leukopenia, ≥ grade 3” value (human, in vivo) was 21%. The “Lymphopenia, Grade 1-2 (%)” value (human, in vivo) was 18 (43%) patients (%), the “Lymphopenia, Grade 3 (%)” value (human, in vivo) was 12 (29%) patients (%) and the “Lymphopenia, any-grade” value (human, in vivo) was 71%. For the same molecule, the “Lymphopenia, ≥ grade 3” value (human, in vivo) was 29%, the “Median duration until recovery, grade 3/4 leukopenia” value (human, in vivo) was 5 days and the “Median duration until recovery, grade 3/4 lymphopenia” value (human, in vivo) was 18 days. The “Median duration until recovery, grade 3/4 neutropenia” value (human, in vivo) was 5 days, the “Nausea, Grade 1-2 (%)” value (human, in vivo) was 31 (74%) patients (%) and the “Nausea, Grade 3 (%)” value (human, in vivo) was 3 (7%) patients (%). The “Nausea, any grade, patients” value (human, in vivo) was 81%, the “Nausea, vomiting, or diarrhea, each, patients” value (human, in vivo) was > 60% and the “Neutropenia, Grade 1-2 (%)” value (human, in vivo) was 5 (12%) patients (%). For the same molecule, the “Neutropenia, Grade 3 (%)” value (human, in vivo) was 4 (10%) patients (%), the “Neutropenia, Grade 4 (%)” value (human, in vivo) was 5 (12%) patients (%) and the “Neutropenia, grade 4 events” value (human, in vivo) was 12%. For the same molecule, the “Thrombocytopenia, Grade 1-2 (%)” value (human, in vivo) was 13 (31%) patients (%), the “Thrombocytopenia, Grade 3 (%)” value (human, in vivo) was 5 (12%) patients (%) and the “Thrombocytopenia, Grade 4 (%)” value (human, in vivo) was 1 (2%) patients (%). The “Thrombocytopenia, grade 4 events” value (human, in vivo) was 2%, the “Vomiting, Grade 1-2 (%)” value (human, in vivo) was 24 (57%) patients (%) and the “Vomiting, Grade 3 (%)” value (human, in vivo) was 5 (12%) patients (%). For the same molecule, the “DLTs at dose levels other than 400 mg QD” value (in vivo) was “No DLTs”, the “Recommended phase 2 dose (RPh2D)” value (once daily on days 1-5 and 8-12 in 21-day cycles) was 300 mg and the “Upper respiratory infection, Grade 3 (%)” value (once-daily adavosertib, n = 42 patients) was 1 (2%) patients (%). The “Preliminary overall response rate” value [2] was 29%, the “Nuclear pHH3 levels between baseline and C1D8” value ([3]; 8 patients) was “generally unchanged” and the “Changes in tumor levels of nuclear RAD51” value ([3]; 8 patients, baseline vs C1D8) was “None of the 8 patients evaluable for pharmacodynamic response showed changes”. For the same molecule, the “Levels of DNA repair markers (γH2AX and/or pNbs1) at C1D8” value ([3]; both patients with significantly decreased pY15-Cdk) was “significant increases”, the “pHH3 positivity at C1D8, patient 1010056” value ([3]; from 1.1% at baseline, best response PD, p < 0.0001) was 4.1 % cells positive and the “Plasma concentrations day 5 versus day 1” value [4] was “higher on day 5 compared to day 1”. The “Overall response rate, twice-daily adavosertib” value (advanced solid tumors [5]; 25 enrolled patients, 90% confidence interval [1%, 23%]) was 8%, the “PRs, twice-daily adavosertib” value (advanced solid tumors [5]; among 25 enrolled patients) was 2 patients and the “Median number of treatment cycles, patients with SD” value (advanced solid tumors [6]; 20 patients, range 2-26) was 4 cycles. The “Patients with SD receiving ≥ 11 cycles of treatment” value (advanced solid tumors [6]; of 20 patients with SD) was 5 patients, the “Patients with best response of SD for ≥ 9 months” value (advanced solid tumors [6]; once-daily adavosertib) was 5 patients and the Overall response rate (advanced solid tumors [6]; once-daily adavosertib, 42 enrolled patients, 90% confidence interval [6%, 26%]) was 14%. For the same molecule, the “Patients with PR at the 400 mg dose level” value (advanced solid tumors [6]; out of the 3 enrolled, both ovarian cancer, dose-reduced to 300 mg) was 2 patients, the “Patients with PR at the MTD (300 mg)” value (advanced solid tumors [6]; out of the 26 enrolled at the MTD) was 4 patients and the “Inhibition of PKMYT1” value (PKMYT1) was “does not substantially inhibit PKMYT1”. For the same molecule, the “Target suppression (phospho-Cdk1 attenuation)” value (phospho-Cdk1; adavosertib twice daily at 25 mg) was “not at 25 mg”, the “Target suppression (phospho-Cdk1 attenuation)” value (phospho-Cdk1; adavosertib twice daily at 200 mg or 225 mg) was “significant target suppression” and the “MTD, twice-daily regimen” value [7] was 225 mg. For the same molecule, the concentration at 72 h [8] was > 5 nM, the “Increases in nuclear pY15-Cdk at C1D8” value (Wee1 kinase [9]; 4 of 5 patients with low baseline pY15-Cdk (≤ 2.2% NAP), p < 0.0001) was 192%-1094% and the “Patients with tumor pY15-Cdk levels higher than baseline on C1D8 (pre-dose)” value (Wee1 kinase [9]; of 8 patients with evaluable biopsy pairs (of 5 with low baseline)) was 4 patients.
